Screening results: PubChem, Broad Institute
PGC1a acetyl up: raises PGC1a acetylation signal in U2OS cells. activation, % at 15.6 µM. 350,000 compounds, 0.21% hits. U2OS PGC1a acetylation AlphaScreen, overnight;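 active = every replicate reaching activation of at least 50%, whatever the mean replicate activation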;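 note: hits raise the AlphaScreen acetylation signal above neutral controls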
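Incubation: overnight compound treatment, 37 °C. System: U2OS cells transduced with flag-tagged PGC1a and GCN5 acetyltransferase. Detection: AlphaScreen lysate read. Compound: single-point compound dosing.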
The depositor's hits bear a star. The entries come from a sample that favours hits as a whole.

SMILES	PGC1a acetyl up
CCOC(=O)C1=CC[C@@H](c2ccc([N+](=O)[O-])cc2)N(S(=O)(=O)c2ccc(C)cc2)[C@H]1c1ccccc1	57*
Cc1cccc2cc(CN(Cc3ccc(F)cc3)Cc3nnnn3C3CCCC3)c(=O)[nH]c12	-53
C/C=C/c1ccc2c(c1)O[C@@H](CN(C)C(=O)NC(C)C)[C@H](C)CN([C@H](C)CO)S2(=O)=O	-44
COc1cccc(CN2C[C@@H]3N[C@H](C2)C3c2ccc(-c3cccc(C#N)c3)cc2)c1 (stereo partly specified)	79*
Cc1ccccc1Nc1ncnc2c1cnn2-c1ccccc1	-63
COc1ccc2cc3c(N)nn(C(=O)c4ccccc4Cl)c3nc2c1	-42
COc1ccc(C(=O)Nc2ccc3c4c(cccc24)CC3)cc1	-86
C=C1C(=O)O[C@@H]2[C@H]1[C@@H](OC(=O)/C(C)=C/C)C/C(C)=C\C(=O)/C=C(\C)[C@@H]2O	198*
COc1ccc(S(=O)(=O)N(C)C[C@@H]2Oc3cc(C#CC4CC4)ccc3S(=O)(=O)N([C@@H](C)CO)C[C@@H]2C)cc1	136*
C[C@@H](C(=O)Nc1nc2ccc(F)cc2s1)N1C(=O)C2CC=CCC2C1=O (stereo partly specified)	-47
Cc1ccc(Cl)cc1N1CCN(C(=O)CSc2nnc3n2C(C)(C)Cc2ccccc2-3)CC1	52*
C=CCn1c(SCc2c(C)noc2C)nc2ccccc2c1=O	74*
Cc1nn(-c2ccccc2)c(Cl)c1C(=O)N1CCN(c2ncnc3c2cnn3-c2ccccc2)CC1	-59
OCCNc1nc(N2CCCCC2)nc2ccccc12	-67
Cc1ccccc1Oc1cc(-n2ncc(Cl)c(Cl)c2=O)ncn1	-69
OC[C@@H]1CN(Cc2ccccc2)C[C@H](n2cnc3c(NCc4ccc(F)cc4)ncnc32)O1	-44
Cn1nnnc1Sc1ncnc2scc(-c3ccc(C#N)cc3)c12	74*
Cc1cc(=O)oc2cc(OCC(=O)OCC(=O)Nc3ccccc3F)ccc12	-45
C=C1C(=O)C23CCC4C(C)(C(=O)OC)CCCC4(C)C2CCC1(O)C3 (stereo unspecified)	-76
Cc1noc(C)c1S(=O)(=O)N1CCCC(C(=O)NCC2CCCO2)C1 (stereo unspecified)	-50
Cc1ccccc1-c1nc(C(=O)NCC2CCCO2)cc2c1[nH]c1ccccc12 (stereo unspecified)	61*
C[C@H]1CN([C@@H](C)CO)C(=O)CCCn2nncc2CO[C@@H]1CN(C)C(=O)Nc1ccc2c(c1)OCO2	-49
O=C1C=C(c2cc3ccccc3s2)CCC1	58*
CCOC(=O)c1ccc(NC(=O)c2nc(S(=O)(=O)Cc3ccccc3)ncc2Cl)cc1	78*
Cc1ccc(C)c(N2CCN(C(=O)CCCOc3cc(=O)n(C)c4ccccc34)CC2)c1	128*
SMILES	PGC1a acetyl up
CN(C)S(=O)(=O)c1ccc(N2CCCC2)c(C(=O)NCc2cccc(C(F)(F)F)c2)c1	93*
COc1cccc(NC(=O)CN(C)C(=O)CNC(=O)c2ccccc2F)c1	-45
C[C@H](NS(=O)(=O)c1ccc2c(c1)OCCCO2)C(=O)N1CCN(Cc2ccccc2)CC1	-47
C[C@@H]1CN([C@@H](C)CO)C(=O)CCCn2nncc2CO[C@H]1CN(C)S(=O)(=O)c1ccc(Cl)cc1	-97
Cc1ccc(S(=O)(=O)N(C)C[C@@H]2Oc3cc(C#Cc4ccncc4)ccc3S(=O)(=O)N([C@@H](C)CO)C[C@H]2C)cc1	-60
CCCN(CCC)S(=O)(=O)c1ccc(C(=O)Nc2nnc(CSC)o2)cc1	-45
COc1ccc(-c2ccc(OC)cc2C(=O)O)cc1	70*
CC(=O)NC(=S)Nc1ccc(NC(=O)COc2ccc(Cl)cc2Cl)cc1	76*
Cc1ccc(-c2nnc(Nc3ccccc3)c3ccccc23)cc1S(=O)(=O)NCC1CCCO1 (stereo unspecified)	120*
CC1CCN(S(=O)(=O)c2ccc(Oc3ccc([N+](=O)[O-])cc3)cc2)CC1	-54
CC(C)(C)NC(=O)Cn1nnc(-c2ccccc2NC(=O)c2ccco2)n1	-44
CCCCCCNC(=O)O[C@@]12CN(S(=O)(=O)c3ccc(C)cc3)C[C@]1(O)Cn1c(=O)n(CCCCCC)c(=O)n1C2	-69
C/C(CC(=O)Nc1ccccc1Br)=N\NC(=O)C(=O)N1CCCC1	-44
Cn1ncc(N=Cc2ccccc2)c1C(N)=O	-48
CC(C)c1ccc(-c2nnn(CC(=O)N3CCCCC3)n2)cc1	-40
COc1cc2[nH]c(=O)n(CCCC(=O)NCCc3ccccc3)c(=O)c2cc1OC	84*
CCc1ccc(-c2cn3nc(-c4ccccc4)cnc3n2)cc1	-45
COc1ccc(-n2c(SCC#N)nnc2-c2cccnc2)cc1	-43
COc1ccccc1C(=O)Nc1ccc2c(c1)nc(CCNC(=O)c1ccco1)n2C	115*
CN(C)C(=O)c1ccc(-c2ccc([C@H]3[C@H]4CN(C(=O)CC5CC5)CC(=O)N4[C@H]3CO)cc2)cc1	-51
COc1cccc(-c2ccc(C3[C@@H]4CN(Cc5ccccn5)C[C@H]3N4)cc2)c1 (stereo partly specified)	56*
CC(C)(C)S(=O)N1Cc2cc(C(=O)NCc3ccc(Oc4ccccc4)cc3)nc(-c3cccc(-c4cc5ccccc5o4)c3)c2[C@H]1CCO (stereo partly specified)	62*
COc1ccc(CCNC(=O)c2ccc(Cl)cc2)cc1	81*
O=C(NN=C1c2ccccc2-c2ccccc21)c1ccccc1Br	-66
Cc1ccc(S(=O)(=O)N(C)C[C@H]2Oc3cc(C#Cc4ccncc4)ccc3S(=O)(=O)N([C@H](C)CO)C[C@H]2C)cc1	-44
SMILES	PGC1a acetyl up
O=[N+]([O-])c1c(NCCCO)cc(Sc2nc3ccccc3s2)c2nonc12	-58
CN1CCN(C2=C(Cl)C(=O)N(CCc3ccccc3)C2=O)CC1	-47
CCN(CCNc1ccc(Cl)cc1[N+](=O)[O-])C(=O)c1cc([N+](=O)[O-])c(N(C)C)cc1OC	-51
N#C/C(=C\C=C\c1ccccc1[N+](=O)[O-])C(=O)NCc1ccccc1	128*
O=C1/C(=C/c2ccc(N3CCOCC3)o2)SC(=Nc2ccccc2)N1CCc1c[nH]c2ccccc12	-62
N#Cc1ccc(-c2ccc([C@@H]3[C@@H]4CN(S(=O)(=O)c5ccc(-c6ccccc6)cc5)C[C@H]3N4)cc2)cc1	-85
CC(=O)N(CCC(Cc1ccccc1)c1ccc2c(c1)OCO2)Cc1ccccc1F (stereo unspecified)	-40
O=C(CN(Cc1ccc2c(c1)OCO2)C(=O)CNS(=O)(=O)c1ccccc1)NCc1ccco1	-46
CC(=O)Nc1cccc(OCC(=O)Nc2ccccc2)c1	51*
CC1(Cc2ccc(Cl)cc2)C(=O)Nc2ccc(-c3cccnc3)cc21 (stereo unspecified)	-46
O=C(O)CC1S/C(=N/N=C/c2ccc(Br)cc2)N(c2ccccc2)C1=O (stereo unspecified)	-75
Cc1cccc(-c2ccc(C3[C@@H]4CN(C(=O)C5CCCCC5)C[C@H]3N4)cc2)c1 (stereo partly specified)	74*
CC(=O)OC[C@]12CC[C@H]3[C@@](C)(CC[C@H]4C(C)(C)CCC[C@]34C)[C@@H]1CC(C1=CC(=O)OC1O)O2 (stereo partly specified)	-87
C=CCNc1nc(Cl)nc(NCc2ccco2)n1	-42
COc1ccc(CCNC(=O)C(=O)NCC2CCCO2)cc1OC (stereo unspecified)	-44
O=C(CCCCCN1C(=O)c2cccc3cccc(c23)C1=O)NCc1cccnc1	494*
CN(C)c1nc(SCCOC(=O)COc2ccc(Cl)cc2Cl)nc(N(C)C)n1	-52
COc1cccc(-c2csc(N3CCN(C(=S)Nc4ccccc4Cl)CC3)n2)c1	67*
Cn1nc(C(=O)N2CCCCC2)c2c1-c1ccccc1S(=O)(=O)C2	-48
